Hits are enriched below; roughly 1.2% of the tested compounds scored in any of these assays.
ARNT-TACC3 inh: ARNT/TACC3 interaction disruption; Q9Y6A5; AlphaScreen His-ARNT PAS-B/GST-TACC3 binding, luminescence; TACC3 fragment carries E629A point mutation; inhibition, % at 9.99 µM; hit rate 0.66% among 390,000;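 active = mean inhibition of replicates at least 50% and at least half of replicates each reaching 50%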
CAL PDZ FP-1: inhibitors of human CAL PDZ peptide binding | Q9HD26 | purified CAL PDZ, TMR-peptide fluorescence polarization, 1 h | inhibition, % at 20 µM | hit rate 0.02% among 330,000 | AID 504414;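 active = highest replicate inhibition of at least 40%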
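System: tagged CAL PDZ domain. Schedule: 1 h room-temperature incubation prior to read. Signal: fluorescence polarization (mP). Measure: percent inhibition from loss of millipolarization.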
CAL PDZ FP-2: inhibitors of human CAL PDZ peptide binding; Q9HD26; purified CAL PDZ, TMR-peptide fluorescence polarization, 1 h; inhibition, % at 24.9 µM; hit rate 0.92% among 300,000; AID 602252;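 active = mean inhibition of at least 30% with at least half of replicates also reaching 30%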
Hits are given with their value; – = inactive; · = no result given.

SMILES	ARNT-TACC3 inh	CAL PDZ FP-1	CAL PDZ FP-2
C(=N\Nc1nncn1/N=C/c1ccco1)/c1ccco1	64	–	·
O=C(CCn1cnnn1)Nc1ccc(Cl)cc1Cl	–	–	86.4
C[C@@H]1CN([C@H](C)CO)C(=O)c2cc(C#CC(C)(C)O)cnc2O[C@H]1CN(C)C(=O)CC1CC1	–	·	·
C[C@@H]1CN([C@@H](C)CO)C(=O)c2cc(NS(=O)(=O)c3cccs3)ccc2O[C@@H](C)CCCCO[C@H]1CN(C)Cc1ccc2c(c1)OCO2	–	·	·
COCC(=O)N/N=C/c1c(C)[nH]n(-c2ccccc2)c1=O	·	–	–
CC(C)(C)[C@H]1COC(=O)CCC/C=C/C[C@H](CC(=O)N(CCO)Cc2ccccc2)C(=O)N1	–	–	–
CCCNC(=O)Nc1ccc2c(c1)OC[C@H](C)N(Cc1ccccc1)C[C@@H](C)[C@@H](OC)CN(C)C2=O	–	·	·
COc1ccccc1Nc1n[nH]c(=S)s1	–	–	77.9
Cc1ccc(C2CC(c3cccs3)=NN2C(=O)CCl)cc1 (stereo not drawn)	–	·	91
Cc1ccccc1S(=O)(=O)NCC[C@@H]1CC[C@@H](NC(=O)C2CC2)[C@H](CO)O1	–	·	·
Cc1c(Cl)cccc1NC(=O)C1CCN(S(C)(=O)=O)CC1	–	–	–
COC(=O)CSC(C(=O)Nc1ccc(C)c(C)c1)c1ccccc1 (stereo not drawn)	–	–	–
N#Cc1cc2c(cc1NC(=O)CCn1cnnn1)OCO2	–	–	–
COc1ccc(C2c3ccc(O)cc3Oc3ncn4nc(-c5ccccn5)nc4c32)cc1 (stereo not drawn)	–	–	–
CN(C)CCCn1c2c(c(SCC(=O)Nc3cccc4ccccc34)nc1=O)CCCC2	·	–	49
COc1ccc([Si](C)(C)[C@H]2[C@H](CCO)O[C@@]3(C(=O)N(Cc4ccccc4)c4ccc(N5CCC5=O)cc43)[C@@H]2C)cc1	–	·	·
O=C(C1CCOCC1)N1CC[C@@H]2[C@@H](CO)Nc3ccc(-c4ccc(F)cc4)cc3[C@@H]21	–	·	·
Cc1nc(Nc2ccccc2)sc1-c1ccccc1	–	–	–
COc1ccccc1Nc1ncc(C(=O)N2CCC(C(N)=O)CC2)c2ccccc12	–	·	–
O=S(=O)(NCc1cc(-c2ccc(Cl)cc2)no1)c1ccccc1	–	–	–
O=C1NC(=O)/C(=C/c2ccco2)N1	–	–	–
O=C(Nc1cc(Cl)ccc1N1CCOCC1)c1ccncc1	–	–	–
CCOc1ccc(Cn2c(=O)sc3ccccc32)cc1OC	–	–	66
Cc1ccc(S(=O)(=O)Nc2ccc3c(c2)C(=O)N([C@H](C)CO)C[C@H](C)[C@@H](CN(C)Cc2ccc(C(F)(F)F)cc2)OCCCC[C@H](C)O3)cc1	–	·	·
Cc1ccccc1S(=O)(=O)NCC[C@@H]1CC[C@@H](NC(=O)C2CC2)[C@@H](CO)O1	–	·	·
SMILES	ARNT-TACC3 inh	CAL PDZ FP-1	CAL PDZ FP-2
COc1cc2c(c(OCC(=O)NC(C)C)c1)C(=O)O[C@@H](C)CCCC(=O)CCCCC2	–	–	–
CCCN(CC(=O)Nc1ccccc1C)C(=O)c1sc2ccccc2c1Cl	–	–	61
Cc1ccccc1-c1cnc2c(c1)C(=O)N([C@@H](C)CO)C[C@H](C)[C@@H](CN(C)CC1CCCCC1)O2	–	·	·
C[C@H]1CN([C@@H](C)CO)C(=O)c2c(c3ccccc3n2C)-c2ccccc2CO[C@@H]1CN(C)C(=O)c1ccc(F)cc1	–	·	·
O=c1[nH]nc(N=Nc2c(O)[nH]c3ccc(F)cc23)c(=O)[nH]1	63	–	–
CCN(CC)S(=O)(=O)c1ccc(N2CCCC2)c(NC(=O)C2CCCCC2)c1	–	–	40.5
CC(C)Cc1nnc(NC(=O)CCC(=O)N2CCOCC2)s1	–	–	–
C[C@@H]1CCCCO[C@H](CN(C)C)[C@H](C)CN([C@@H](C)CO)C(=O)c2cc(N(C)C)ccc2O1	–	·	·
CN1CCc2c(sc3c2C(=O)NC(c2ccccc2)N3)C1 (stereo not drawn)	–	–	–
CC(=O)c1ccccc1C(=O)N(C)C1CCCN(Cc2ccccc2F)C1 (stereo not drawn)	–	–	·
O=C(Nc1nnc(-c2cccnc2)o1)c1cccc(Cl)c1	52	–	–
CC1=NN(c2cc(Cl)c(S(=O)(=O)O)cc2Cl)C(=O)C1	30	–	–
O=C(C[C@H]1CC[C@@H](NC(=O)Nc2cc(F)ccc2F)[C@H](CO)O1)NCc1ccc2c(c1)OCO2	–	·	·
OC(c1ccccc1)C(NCCNCc1ccccc1)c1ccccc1 (stereo not drawn)	–	–	164.9
C[C@H]1CN([C@@H](C)CO)C(=O)c2cc(NC(=O)Cc3cn(C)c4ccccc34)ccc2O[C@H]1CN(C)S(C)(=O)=O	–	·	·
COC(=O)c1c(NC(=O)COC(=O)CNC(=O)c2ccco2)sc(C)c1C	–	–	58.5
N#Cc1nc(/C=C/c2ccccc2)oc1NCCCN1CCOCC1	–	–	35.9
O=C1C(Cl)=C(NCCCO)C(=O)c2ccccc21	·	–	·
COc1cccc(S(=O)(=O)N2C[C@H](O)COC[C@@H]3O[C@H](CC(=O)N4CCN(C)CC4)CC[C@H]32)c1	–	·	·
COc1ccc(S(=O)(=O)N(C(C)=O)c2ccc3oc(=O)sc3c2)cc1	–	–	89
O=C(COC(=O)c1ccc(Cl)nc1)Nc1ccc(N2CCCCC2)cc1	–	·	41
COc1cccc(OC)c1C(=O)Nc1cccc(C(C)=O)c1	–	–	53.0
C[C@@H]1CN([C@@H](C)CO)C(=O)Cc2cc(NC(=O)Cn3cnnn3)ccc2O[C@H]1CN(C)Cc1ccc2c(c1)OCO2	–	·	·
N#CC(C#N)=Cc1c(N2CCN(c3ccccc3)CC2)nc2ccccn2c1=O	–	–	48
C[C@@H]1CN([C@H](C)CO)C(=O)Cc2cc(NC(=O)c3ccncc3)ccc2O[C@H]1CN(C)CC1CC1	–	·	·
SMILES	ARNT-TACC3 inh	CAL PDZ FP-1	CAL PDZ FP-2
COC(=O)CCc1c(C)nc(N)[nH]c1=O	–	–	–
CNC(=O)C[C@@H]1CC[C@H]2[C@H](COc3ccc(NC(=O)Nc4ccc(F)c(F)c4)cc3C(=O)N2C)O1	–	·	·
Cc1noc(C)c1COc1ccc(CC(=O)NCCc2ccccc2)cc1	–	–	108
Oc1c(Cl)cc(Cl)cc1/C=N/NC(=S)NC1CC2C=CC1C2 (stereo not drawn)	–	–	–
COc1ccccc1N1CCN(CCCCN2C(=O)C3CCCCN3C2=O)CC1 (stereo not drawn)	–	–	–
C[C@@H]1CN([C@H](C)CO)C(=O)c2cc(NC(=O)c3ccncc3)ccc2O[C@@H]1CN(C)C(=O)NC1CCCCC1	–	·	·
Cc1cc(C)n2nc(C(=O)NCc3ccccc3)nc2n1	–	–	–
Cc1ccc(S(=O)(=O)N(C)C[C@@H]2Oc3ccc(NC(=O)CCCCCC(=O)Nc4ccccc4N)cc3CC(=O)N([C@H](C)CO)C[C@H]2C)cc1	–	·	·
O=C(CCN1C(=O)/C(=C\c2ccccc2)SC1=S)N1CCCCC1	–	–	·
O=C(NCCCc1ccncc1)C1CCC(=O)N(Cc2cccc(F)c2)C1 (stereo not drawn)	–	–	–

High-throughput results from PubChem BioAssay.
